Data reported in paper PMC4127500 (Scientific Reports, 2014).
≈ marks a conversion by molar mass, not a printed value.

Experiments:
S. aureus ATCC33591 = experiment: Minimum inhibitory concentration; format: cell-based
In short: (§1)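 Broth microdilution in Mueller Hinton Broth per CLSI. Inoculum was pre-incubated in TSB at 30°C to 0.5 McFarland. Amoxicillin, ampicillin, cefotaxime and gentamicin were tested over 0.5–1024 µg.mL−1, alone or with test compound at 128 µg.mL−1. Each set was repeated three times.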

E. coli 1812446 = experiment: Minimum inhibitory concentration; format: cell-based
In short: as §1

RAW 264.7 cells = experiment: MTT cell viability assay; format: cell-based, murine; settings: RAW 264.7 monocytes; 24 h
In short: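 RAW 264.7 cells kept in DMEM with 4 mM L-glutamine, 10% FCS, 2 mM nonessential amino acids and penicillin/streptomycin at 37°C, 5% CO2. Cells were exposed 24 h to test compound or antibiotics, free or combined. Viability was read by MTT (reagent 5 mg.mL−1 in PBS) in three replicates, as % of PBS (pH 7.4) control; mastoparan-L (1–100 μg.mL−1) was the positive control.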

P. aeruginosa 6817 = experiment: Minimum inhibitory concentration; format: cell-based
In short: as §1

E. coli 2101123 = experiment: Minimum inhibitory concentration; format: cell-based
In short: as §1

S. aureus 7314 = experiment: Minimum inhibitory concentration; format: cell-based
In short: as §1

E. coli (TEM-1) = experiment: Minimum inhibitory concentration; format: cell-based
In short: as §1

S. aureus (ATCC33591) = experiment: Murine non-lethal Staphylococcus aureus infection model; format: in vivo, C57BL/6 mice; settings: S. aureus infected mice
In short: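 C57BL/6 mice (18–22 g, n = 6/group) got i.p. 100 µL of S. aureus ATCC33591 at 2 × 10^5 CFU.mL−1. After 1 h, penicillin or ampicillin (100 or 200 mg.kg−1) or cefotaxime (35 mg.kg−1) was given i.p. at 12, 24, 48 and 72 h over 7 days. Day-7 blood and peritoneal fluid were serially diluted, plated in triplicate on mannitol salt agar, and counted as CFU.mL−1.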

[1] = tested on: E. coli 1812446 clinical strain; experiment: Murine non-lethal Escherichia coli infection model; format: in vivo, C57BL/6 mice; settings: E. coli infected mice
In short: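 C57BL/6 mice (18–22 g, n = 6/group) got i.p. 200 μl holding 2.5 × 10^8 CFU of E. coli 1812446. One hour later they were treated i.p. with penicillin or ampicillin (100 or 200 mg.kg−1) or gentamicin (10 mg.kg−1), at 12, 24, 48 and 72 h over 7 days. On day 7, blood and peritoneal fluid were serially diluted and plated in triplicate on Mueller Hinton agar at 37°C overnight. Detection limit was 100 CFU.ml−1.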

B. cereus 6591 = experiment: Minimum inhibitory concentration; format: cell-based
In short: as §1

E. coli 6881 = experiment: Minimum inhibitory concentration; format: cell-based
In short: as §1

[2] = S. aureus ATCC33591, in the presence of dBLIP1 (128 µg.mL^−1)
[3] = S. aureus ATCC33591, in the presence of dBLIP2 (128 µg.mL^−1)
[4] = Staphylococcus aureus, ATCC33591
[5] = E. coli 1812446, in the presence of dBLIP1 (128 µg.mL^−1)
[6] = E. coli 1812446, in the presence of dBLIP2 (128 µg.mL^−1)
[7] = P. aeruginosa 6817, in the presence of dBLIP1 (128 µg.mL^−1)
[8] = P. aeruginosa 6817, in the presence of dBLIP2 (128 µg.mL^−1)
[9] = E. coli 2101123, in the presence of dBLIP1 (128 µg.mL^−1)
[10] = E. coli 2101123, in the presence of dBLIP2 (128 µg.mL^−1)
[11] = S. aureus 7314, in the presence of dBLIP1 (128 µg.mL^−1)
[12] = S. aureus 7314, in the presence of dBLIP2 (128 µg.mL^−1)
[13] = B. cereus 6591, in the presence of dBLIP1 (128 µg.mL^−1)
[14] = B. cereus 6591, in the presence of dBLIP2 (128 µg.mL^−1)
[15] = E. coli 6881, in the presence of dBLIP1 (128 µg.mL^−1)
[16] = E. coli 6881, in the presence of dBLIP2 (128 µg.mL^−1)
[17] = E. coli (TEM-1), in the presence of dBLIP1 (128 µg.mL^−1)
[18] = E. coli (TEM-1), in the presence of dBLIP2 (128 µg.mL^−1)

Compound: CC1(C)S[C@@H]2[C@H](NC(=O)[C@H](N)c3ccccc3)C(=O)N2[C@H]1C(=O)O [AMP, Ampicillin]
- MIC (S. aureus ATCC33591; [2]): 128 µg/mL
- MIC (S. aureus ATCC33591; [3]): 128 µg/mL
- MIC (S. aureus ATCC33591; [4]): 512 µg/mL (≈ 1470 µM)
- MIC (E. coli 1812446; [5]): 512 µg/mL
- MIC (E. coli 1812446; [6]): 512 µg/mL
- MIC (E. coli 1812446; Escherichia coli, 1812446): > 512 µg/mL
- cytotoxic activity against RAW 264.7 (MTT cell viability) (RAW 264.7 cells): 200 µg/mL
- MIC (P. aeruginosa 6817; [7]): 32 µg/mL
- MIC (P. aeruginosa 6817; [8]): 32 µg/mL
- MIC (P. aeruginosa 6817; Pseudomonas aeruginosa, 6817): 512 µg/mL (≈ 1470 µM)
- MIC (E. coli 2101123; [9]): 256 µg/mL
- MIC (E. coli 2101123; [10]): 256 µg/mL
- MIC (E. coli 2101123; Escherichia coli, 2101123): > 512 µg/mL
- MIC (S. aureus 7314; [11]): 32 µg/mL
- MIC (S. aureus 7314; [12]): 32 µg/mL
- MIC (S. aureus 7314; Staphylococcus aureus, 7314): 512 µg/mL (≈ 1470 µM)
- MIC (E. coli (TEM-1); Escherichia coli): 1020 µg/mL (≈ 2930 µM)
- CFU, antibiotic alone (S. aureus (ATCC33591); 200 mg.kg^−1 i.p.): CFUs were slightly reduced
- CFU, antibiotic alone ([1]; 100 mg.kg^−1 i.p.): did not cause any bactericidal effect
- CFU, antibiotic alone ([1]; 200 mg.kg^−1 i.p.): a lower reduction in CFU
- MIC (B. cereus 6591; [13]): 16 µg/mL
- MIC (B. cereus 6591; [14]): 8 µg/mL
- MIC (B. cereus 6591; Bacillus cereus, 6591): 256 µg/mL (≈ 733 µM)
- MIC (E. coli 6881; [15]): 32 µg/mL
- MIC (E. coli 6881; [16]): 32 µg/mL
- MIC (E. coli 6881; Escherichia coli, 6881): 128 µg/mL (≈ 366 µM)

Compound: CC1(C)S[C@@H]2[C@H](NC(=O)Cc3ccccc3)C(=O)N2[C@H]1C(=O)O [Penicillin G]
- cytotoxic activity against RAW 264.7 (MTT cell viability) (RAW 264.7 cells): 150 µg/mL

Compound: CNC(C)C1CCC(N)C(OC2C(N)CC(N)C(OC3OCC(C)(O)C(NC)C3O)C2O)O1 (centres unmarked) [GEN, Gentamicin]
- MIC (S. aureus ATCC33591; [2]): 8 µg/mL
- MIC (S. aureus ATCC33591; [3]): 8 µg/mL
- MIC (S. aureus ATCC33591; [4]): 64 µg/mL (≈ 134 µM)
- MIC (E. coli 1812446; [5]): 128 µg/mL
- MIC (E. coli 1812446; [6]): 128 µg/mL
- MIC (E. coli 1812446; Escherichia coli, 1812446): 512 µg/mL (≈ 1070 µM)
- cytotoxic activity against RAW 264.7 (MTT cell viability) (RAW 264.7 cells): 150 µg/mL
- MIC (P. aeruginosa 6817; [7]): 8 µg/mL
- MIC (P. aeruginosa 6817; [8]): 8 µg/mL
- MIC (P. aeruginosa 6817; Pseudomonas aeruginosa, 6817): 32 µg/mL (≈ 67 µM)
- MIC (E. coli 2101123; [9]): 128 µg/mL
- MIC (E. coli 2101123; [10]): 128 µg/mL
- MIC (E. coli 2101123; Escherichia coli, 2101123): 256 µg/mL (≈ 536 µM)
- MIC (S. aureus 7314; [11]): 8 µg/mL
- MIC (S. aureus 7314; [12]): 8 µg/mL
- MIC (S. aureus 7314; Staphylococcus aureus, 7314): 64 µg/mL (≈ 134 µM)
- MIC (E. coli (TEM-1); [17]): 4 µg/mL
- MIC (E. coli (TEM-1); [18]): 4 µg/mL
- MIC (E. coli (TEM-1); Escherichia coli): 32 µg/mL (≈ 67 µM)
- CFU, antibiotic alone ([1]; gentamicin 10 mg.kg^−1 i.p.): efficient CFU decline
- MIC (B. cereus 6591; [13]): 4 µg/mL
- MIC (B. cereus 6591; [14]): 4 µg/mL
- MIC (B. cereus 6591; Bacillus cereus, 6591): 32 µg/mL (≈ 67 µM)
- MIC (E. coli 6881; [15]): 4 µg/mL
- MIC (E. coli 6881; [16]): 4 µg/mL
- MIC (E. coli 6881; Escherichia coli, 6881): 32 µg/mL (≈ 67 µM)

Compound: Mastoparan-L
- cytotoxic activity against RAW 264.7 (MTT cell viability) (RAW 264.7 cells): 10 µg/mL

Compound: CO/N=C(\C(=O)N[C@@H]1C(=O)N2C(C(=O)O)=C(COC(C)=O)CS[C@H]12)c1csc(N)n1 [CTX, Cefotaxime]
- MIC (S. aureus ATCC33591; [2]): 8 µg/mL
- MIC (S. aureus ATCC33591; [3]): 8 µg/mL
- MIC (S. aureus ATCC33591; [4]): 128 µg/mL (≈ 281 µM)
- MIC (E. coli 1812446; [5]): 16 µg/mL
- MIC (E. coli 1812446; [6]): 16 µg/mL
- MIC (E. coli 1812446; Escherichia coli, 1812446): 256 µg/mL (≈ 562 µM)
- MIC (P. aeruginosa 6817; [7]): 8 µg/mL
- MIC (P. aeruginosa 6817; [8]): 8 µg/mL
- MIC (P. aeruginosa 6817; Pseudomonas aeruginosa, 6817): 64 µg/mL (≈ 141 µM)
- MIC (E. coli 2101123; [9]): 8 µg/mL
- MIC (E. coli 2101123; [10]): 8 µg/mL
- MIC (E. coli 2101123; Escherichia coli, 2101123): 128 µg/mL (≈ 281 µM)
- MIC (S. aureus 7314; [11]): 8 µg/mL
- MIC (S. aureus 7314; [12]): 8 µg/mL
- MIC (S. aureus 7314; Staphylococcus aureus, 7314): 128 µg/mL (≈ 281 µM)
- MIC (E. coli (TEM-1); [17]): 4 µg/mL
- MIC (E. coli (TEM-1); [18]): 4 µg/mL
- MIC (E. coli (TEM-1); Escherichia coli): 32 µg/mL (≈ 70.3 µM)
- CFU, antibiotic alone (S. aureus (ATCC33591); cefotaxime 35 mg.kg^−1 i.p.): efficient reduction in CFU
- MIC (B. cereus 6591; [13]): 8 µg/mL
- MIC (B. cereus 6591; [14]): 8 µg/mL
- MIC (B. cereus 6591; Bacillus cereus, 6591): 64 µg/mL (≈ 141 µM)
- MIC (E. coli 6881; [15]): 8 µg/mL
- MIC (E. coli 6881; [16]): 8 µg/mL
- MIC (E. coli 6881; Escherichia coli, 6881): 64 µg/mL (≈ 141 µM)

Compound: CC1(C)S[C@@H]2[C@H](NC(=O)[C@H](N)c3ccc(O)cc3)C(=O)N2[C@H]1C(=O)O [AMX, Amoxicillin]
- MIC (S. aureus ATCC33591; [2]): 32 µg/mL
- MIC (S. aureus ATCC33591; [3]): 32 µg/mL
- MIC (S. aureus ATCC33591; [4]): 512 µg/mL (≈ 1400 µM)
- MIC (E. coli 1812446; [5]): 16 µg/mL
- MIC (E. coli 1812446; [6]): 16 µg/mL
- MIC (E. coli 1812446; Escherichia coli, 1812446): 256 µg/mL (≈ 701 µM)
- MIC (P. aeruginosa 6817; [7]): 32 µg/mL
- MIC (P. aeruginosa 6817; [8]): 16 µg/mL
- MIC (P. aeruginosa 6817; Pseudomonas aeruginosa, 6817): 512 µg/mL (≈ 1400 µM)
- MIC (E. coli 2101123; [9]): 8 µg/mL
- MIC (E. coli 2101123; [10]): 8 µg/mL
- MIC (E. coli 2101123; Escherichia coli, 2101123): 256 µg/mL (≈ 701 µM)
- MIC (S. aureus 7314; [11]): 32 µg/mL
- MIC (S. aureus 7314; [12]): 16 µg/mL
- MIC (S. aureus 7314; Staphylococcus aureus, 7314): 512 µg/mL (≈ 1400 µM)
- MIC (E. coli (TEM-1); Escherichia coli): 128 µg/mL (≈ 350 µM)
- MIC (B. cereus 6591; [13]): 8 µg/mL
- MIC (B. cereus 6591; [14]): 8 µg/mL
- MIC (B. cereus 6591; Bacillus cereus, 6591): 256 µg/mL (≈ 701 µM)
- MIC (E. coli 6881; [15]): 32 µg/mL
- MIC (E. coli 6881; [16]): 16 µg/mL
- MIC (E. coli 6881; Escherichia coli, 6881): 128 µg/mL (≈ 350 µM)
